This note sets out measurements from ChEMBL document CHEMBL1144140, “Diterpenes from the fruits of Vitex rotundifolia” (J Nat Prod, 1999).

Active and inactive are the calls of the source. No cut-off for these calls is given here.

What all share (format): functional
The subject of experiment [1] is Radical scavenging activity. The experiment in a line: Antioxidant activity assessed as DPPH radical scavenging activity at 80 uM after 30 mins. Summed up: (§1)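 DPPH scavenging: test sample in EtOH added to 0.1 M acetic acid buffer pH 5.5 plus 0.5 mM DPPH EtOH solution (stock); stood 30 min at room temperature; absorbance read at 517 nm, activity given as change in optical density. Standards alpha-tocopherol and L-cysteine.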
Background: Loss of DPPH colour is used to gauge radical scavenging.

The test system of experiment [2] is Radical scavenging activity. The experiment in a line: Antioxidant activity assessed as DPPH radical scavenging activity at 20 uM after 30 mins. Summed up:
as §1

Experiment [3] deals with Radical scavenging activity. The experiment in a line: Antioxidant activity assessed as DPPH radical scavenging activity at 40 uM after 30 mins. The method, boiled down:
as §1

Experiment [4] relates to Radical scavenging activity. The experiment in a line: Antioxidant activity assessed as DPPH radical scavenging activity at 10 uM after 30 mins. Summed up: as §1
Experiment [5] can be described thus: Antioxidant activity at 0.5 mM by ferric-thiocyanate method. The method, boiled down:
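Linoleic acid peroxidation (ferric thiocyanate): sample (final 0.5 mM) with linoleic acid in EtOH/0.05 M phosphate buffer pH 7.0, kept dark at 40 °C for 5 days; aliquot diluted in 75% EtOH, ammonium thiocyanate and ferrous chloride in HCl added, absorbance at 500 nm read at 3 min. Control lacked compound; alpha-tocopherol and BHA standards.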

In the case of `N[C@@H](CS)C(=O)O`, the figures for the deltaA in experiment [1], in experiment [2] and in experiment [3] were 0.754, 0.161 and 0.355, respectively.

Regarding `Cc1c(C)c2c(c(C)c1O)CC[C@@](C)(CCC[C@H](C)CCC[C@H](C)CCCC(C)C)O2`, the figures for the deltaA in experiment [4], in experiment [2] and in experiment [3] were 0.252, 0.471 and 0.934, respectively.

Turning to `CC(C)c1cc2c(cc1O)[C@@]1(C)CCCC(C)(C)[C@@H]1CC2`, the deltaA was determined as 0.255 in experiment [1], 0.081 in experiment [2] and 0.153 in experiment [3]. Moreover, the outcome in experiment [5] was Active.

As for `COc1ccc(O)c(C(C)(C)C)c1.COc1ccc(O)cc1C(C)(C)C`, the result in experiment [5] was Active.
